Measured values from ChEMBL document CHEMBL1817625, “Synthesis of pheophorbide-a conjugates with anticancer drugs as potential cancer diagnostic and therapeutic agents” (Bioorg Med Chem, 2011).
Calls of active or inactive are those of the source.

Legend:
A549 = experiment: Cytotoxicity against human A549 cells assessed as inhibition of cell growth at 10 uM after 3 days by SRB assay; type: functional, cell-based
Procedure, shortened: (§1)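 Cultures were kept in DMEM with 10% FBS and antibiotic–antimycotic at 37 °C, 5% CO2, and detached with trypsin/EDTA. Cells were plated at 50,000 cells/mL and treated with 10 µM compound for 3 days. SRB staining: 1 h cold fixation, 1 h room-temperature stain, 1% acetic acid washes, 10 mM Tris release. A515 was read; the mean of four duplicates was given as % of solvent-treated control.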

SK-OV-3 = experiment: Cytotoxicity against human SKOV3 cells assessed as inhibition of cell growth at 10 uM after 3 days by SRB assay; type: functional, cell-based
Procedure, shortened: (§2)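 Cells were grown in RPMI 1640 with 10% FBS and antibiotic–antimycotic at 37 °C, 5% CO2, and trypsin/EDTA-detached. They were seeded at 50,000 cells/mL and exposed to 10 µM compound for 3 days. For SRB staining, cells were fixed cold for 1 h, stained 1 h at room temperature, washed with 1% acetic acid and solubilized in 10 mM Tris. A515 was read; means of four duplicates were expressed as % of solvent-treated control.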

HepG2 = experiment: Cytotoxicity against human HepG2 cells assessed as inhibition of cell growth at 10 uM after 3 days by SRB assay; type: functional, cell-based; procedure, shortened: as §1
HeLa [1] = experiment: Cytotoxicity against human HeLa cells assessed as inhibition of cell growth at 10 uM after 3 days by SRB assay; type: functional, cell-based
Procedure, shortened: (§3)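 Cells were kept at 37 °C in 5% CO2, HeLa in DMEM and MCF7 in RPMI 1640, each with 10% FBS. They were seeded at 50,000 cells/mL in 96-well plates, exposed to 10 µM compound for 3 days, then fixed in the cold for 1 h. Staining was SRB for 1 h at room temperature with 1% acetic acid washes. Bound dye was released in 10 mM Tris and read at 515 nm. Values are means of four duplicated samples, as a percentage of solvent-treated control.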

U-87MG ATCC = experiment: Cytotoxicity against human U87MG cells assessed as inhibition of cell growth at 10 uM after 3 days by SRB assay; type: functional, cell-based; procedure, shortened: as §2
YD-10B = experiment: Cytotoxicity against human YD-10B cells assessed as inhibition of cell growth at 10 uM after 3 days by SRB assay; type: functional, cell-based; procedure, shortened: as §1
HeLa [2] = experiment: Cellular uptake in human HeLa cells at 10 uM after 48 hrs by confocal microscopic analysis; type: ADME, cell-based
Procedure, shortened: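 HeLa cells were seeded in slide dishes in RPMI 1640 overnight. They were then exposed to 10 µM compound in complete medium for 48 h under 95% air/5% CO2 and washed three times with PBS. Confocal imaging used 440 nm excitation, collecting 575–600 nm emission (doxorubicin channel) and 655–755 nm emission (pheophorbide-a channel).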

HCT-116 = experiment: Cytotoxicity against human HCT116 cells assessed as inhibition of cell growth at 10 uM after 3 days by SRB assay; type: functional, cell-based; procedure, shortened: as §2
MCF7 = experiment: Cytotoxicity against human MCF7 cells assessed as inhibition of cell growth at 10 uM after 3 days by SRB assay; type: functional, cell-based; procedure, shortened: as §3
PC-3 = experiment: Cytotoxicity against human PC3 cells assessed as inhibition of cell growth at 10 uM after 3 days by SRB assay; type: functional, cell-based; procedure, shortened: as §2
AT84 = experiment: Cytotoxicity against mouse AT84 cells assessed as inhibition of cell growth at 10 uM after 3 days by SRB assay; type: functional, cell-based; procedure, shortened: as §2
KB = experiment: Cytotoxicity against human KB cells assessed as inhibition of cell growth at 10 uM after 3 days by SRB assay; type: functional, cell-based; procedure, shortened: as §2

C=Cc1c(C)c2cc3nc(c4c5[nH]c(cc6nc(cc1[nH]2)C(C)=C6CC)c(C)c5C(=O)[C@@H]4C(=O)OC)[C@@H](CCC(=O)Nc1ccc(COC(=O)N[C@@H]2C[C@@H](O[C@H]4C[C@](O)(C(=O)CO)Cc5c(O)c6c(c(O)c54)C(=O)c4c(OC)cccc4C6=O)O[C@H](C)[C@@H]2O)cc1)[C@@H]3C
active: growth inhibition (GI) (A549) | growth inhibition (GI) (SK-OV-3) | growth inhibition (GI) (HepG2) | growth inhibition (GI) (HeLa [1]) | growth inhibition (GI) (U-87MG ATCC) | growth inhibition (GI) (YD-10B) | growth inhibition (GI) (HCT-116) | growth inhibition (GI) (MCF7) | growth inhibition (GI) (PC-3) | growth inhibition (GI) (AT84) | growth inhibition (GI) (KB)
Active: Drug uptake (HeLa [2])

COc1cccc2c1C(=O)c1c(O)c3c(c(O)c1C2=O)C[C@@](O)(C(=O)CO)C[C@@H]3O[C@H]1C[C@H](N)[C@H](O)[C@H](C)O1 [DOXORUBICIN]
Active: Drug uptake (HeLa [2])

C=Cc1c(C)c2cc3nc(c4c5[nH]c(cc6nc(cc1[nH]2)C(C)=C6CC)c(C)c5C(=O)[C@@H]4C(=O)OC)[C@@H](CCC(=O)O)[C@@H]3C [PHEOPHORBIDE A]
Active: Drug uptake (HeLa [2])

C=Cc1c(C)c2cc3nc(c4c5[nH]c(cc6nc(cc1[nH]2)C(C)=C6CC)c(C)c5C(=O)[C@@H]4C(=O)OC)[C@@H](CCC(=O)N[C@@H]1C[C@@H](O[C@H]2C[C@](O)(C(=O)CO)Cc4c(O)c5c(c(O)c42)C(=O)c2c(OC)cccc2C5=O)O[C@H](C)[C@@H]1O)[C@@H]3C
Active: Drug uptake (HeLa [2])
active: growth inhibition (GI) (HeLa [1]) | growth inhibition (GI) (U-87MG ATCC) | growth inhibition (GI) (MCF7) | growth inhibition (GI) (AT84)

C=Cc1c(C)c2cc3nc(c4c5[nH]c(cc6nc(cc1[nH]2)C(C)=C6CC)c(C)c5C(=O)[C@@H]4C(=O)OC)[C@@H](CCC(=O)Oc1ccccc1/C=C/C(=O)N[C@@H]1C[C@@H](O[C@H]2C[C@](O)(C(=O)CO)Cc4c(O)c5c(c(O)c42)C(=O)c2c(OC)cccc2C5=O)O[C@H](C)[C@@H]1O)[C@@H]3C
active: growth inhibition (GI) (A549) | growth inhibition (GI) (SK-OV-3) | growth inhibition (GI) (HepG2) | growth inhibition (GI) (HeLa [1]) | growth inhibition (GI) (U-87MG ATCC) | growth inhibition (GI) (YD-10B) | growth inhibition (GI) (HCT-116) | growth inhibition (GI) (MCF7) | growth inhibition (GI) (PC-3) | growth inhibition (GI) (AT84) | growth inhibition (GI) (KB)
Active: Drug uptake (HeLa [2])

C=Cc1c(C)c2cc3nc(c4c5[nH]c(cc6nc(cc1[nH]2)C(C)=C6CC)c(C)c5C(=O)[C@@H]4C(=O)OC)[C@@H](CCC(=O)O[C@@H](C(=O)O[C@H]1C[C@@]2(O)[C@@H](OC(=O)c4ccccc4)[C@@H]4[C@]5(OC(C)=O)CO[C@@H]5C[C@H](O)[C@@]4(C)C(=O)[C@H](OC(C)=O)C(=C1C)C2(C)C)[C@@H](NC(=O)c1ccccc1)c1ccccc1)[C@@H]3C
active: growth inhibition (GI) (HeLa [1]) | growth inhibition (GI) (YD-10B) | growth inhibition (GI) (MCF7) | growth inhibition (GI) (KB)
